# Compound activity from PubChem BioAssay.
# This is a sample that favours compounds with a hit; in the whole collection about 0.55% have one here.
# TRPML3 agonist – human mucolipin-3 channel agonism; HEK293 TRPML3-YFP, Fluo-8 calcium fluorescence; 100% = the carbachol control signal; activation, % at 3 µM; AID 1448; hit rate 0.29% among 220,000;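 active means activation above its plate's cutoff, the mean activation of the plate's test wells plus 3 SD, cut at about 12% in these data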;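 further: 0% = DMSO only wells and 100% = carbachol wells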
# Target sequence (Q8TDD5 whole entry, looked up): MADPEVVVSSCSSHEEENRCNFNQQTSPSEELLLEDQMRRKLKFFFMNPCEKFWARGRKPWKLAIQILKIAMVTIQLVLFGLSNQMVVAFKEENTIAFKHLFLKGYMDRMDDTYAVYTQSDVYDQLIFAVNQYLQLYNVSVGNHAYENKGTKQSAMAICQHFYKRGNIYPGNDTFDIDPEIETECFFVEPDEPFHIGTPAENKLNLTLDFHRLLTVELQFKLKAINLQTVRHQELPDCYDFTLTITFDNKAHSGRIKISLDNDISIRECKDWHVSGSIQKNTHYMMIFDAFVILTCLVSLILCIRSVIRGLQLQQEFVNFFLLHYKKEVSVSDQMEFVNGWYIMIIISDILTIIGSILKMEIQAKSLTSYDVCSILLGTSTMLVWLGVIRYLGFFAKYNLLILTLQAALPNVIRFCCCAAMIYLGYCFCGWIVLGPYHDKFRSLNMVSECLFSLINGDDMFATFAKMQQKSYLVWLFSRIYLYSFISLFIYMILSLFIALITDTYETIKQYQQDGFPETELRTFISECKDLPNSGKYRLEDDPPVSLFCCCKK
#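 Material: HEK293 cells stably carrying human TRPML3-YFP; compound dosing: single dose, 3 µM final nominal compound, 0.3% DMSO final; incubation: 1-h 37 °C dye load, 5-s basal, 120-s post-compound reads; technique: Fluo-8 intracellular calcium fluorescence, excitation 470-495 nm, emission 515-575 nm; read-out basis: percent activation from peak-to-basal fluorescence ratio, scaled between DMSO and carbachol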
# V1R ag counter – counter-screen for oxytocin receptor agonists: human V1a receptor agonists; activation, % at 3 µM; CHO-V1R cells, Fluo-8 calcium fluorescence, agonist mode; 0% DMSO, 100% 3 nM vasopressin; AID 2797; hit rate 0.25% among 320,000;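 active means activation above the mean activation of all tested compounds plus 3 SD, per screening run, cut at about 20% in these data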;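 further: signal is peak over basal fluorescence ratio across a 100 second FLIPR read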
# zfTRPN1 agonist – agonists of zebrafish TRPN1 channel | HEK293 zebrafish TRPN1-YFP, Fluo-8 calcium fluorescence; 100% = response to 87 µM carbachol | activation, % at 3 µM | hit rate 0.18% among 220,000;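 active means activation above its plate's cutoff, the mean activation of test wells on that plate plus 3 SD, cut at about 19% in these data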;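 further: 0% = DMSO alone and 100% = 87 µM carbachol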
#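 System: zebrafish TRPN1-YFP in HEK293 cells / Dosing: 3 µM single point / Timing: dye loading 1 h at 37 °C, then 30 min room temperature / Signal: Fluo-8 calcium fluorescence, excitation 470-495 nm, emission 515-575 nm / Read-out basis: percent activation from peak over basal fluorescence ratio, control-normalized / Control set: high carbachol 87 µM, low DMSO alone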
# OXTR potentiate – human OXTR potentiation; hit rate 0.061% among 320,000; activation, % at 3 µM; CHO-OTR cells, Fluo-8 calcium fluorescence, potentiator mode; 0% = oxytocin EC15, 100% = EC100; P30559;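 active means activation above that plate's cutoff, the mean activation of tested compounds plus 3 SD, cut at about 6.6% in these data, passing the limit was not always enough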;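 further: 100% uses oxytocin at 75 nM as the full agonist control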
#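 Material: CHO-OTR cells, human receptor; compound dosing: single dose, 3.0 µM nominal final compound concentration; schedule: 6 min compound pre-incubation at room temperature, 100 s kinetic read; measured by: kinetic Fluo-8 calcium fluorescence; read-out basis: % activation vs EC15 and EC100 oxytocin; controls: EC15 oxytocin alone as 0%, 75 nM oxytocin as 100%; replicates: singlicate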
# OXTR ag – activates the human oxytocin receptor | P30559 | CHO-OTR cells, Fluo-8 calcium fluorescence; normalized: DMSO 0%, oxytocin 100% | activation, % at 3 µM | hit rate 0.32% among 320,000;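 active means activation above the mean of all tested compounds plus 3 SD, cutoff set per screening run, cut at about 20% in these data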;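 further: peak over basal fluorescence ratio from a 100 s FLIPR kinetic read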
# * hit, by the source's call; / = not tested or not shown.
SMILES,TRPML3 agonist,V1R ag counter,zfTRPN1 agonist,OXTR potentiate,OXTR ag
CCCNC(=O)c1ccc(SC)cc1OC,-0.2,-1.7,-1.5,-13.3,-2.4
O=C(O)c1ccc2c(c1)OCCCO2,0.1,0.5,1.6,-3.2,0.2
COc1cc(/C=C2\SC(=S)N(NS(=O)(=O)c3ccc(C)cc3)C2=O)ccc1O,23.8*,39.3*,37.5*,-5.3,24.1*
CN(C)/C=C1\C=C2C(=O)c3ccccc3N2C1=O,357.4*,95.2*,729.2*,-21.8,436.2*
COc1cc(/C=C2\SC(=S)N(c3cccnc3)C2=O)ccc1O,5.9,26.4*,20.8*,-10.3,24.3*
CN1C(=CC=C2C=C(I)C(=O)C(I)=C2)C(C)(C)c2ccccc21,2.3,/,7.7,/,/
COc1cccc(CNCCc2c[nH]c3ccccc23)c1OCc1ccc(F)cc1,1.1,7.6,2.2,-25.9,17.7
COc1cc(/C=C2\SC(=S)N(NC(=O)c3ccc(O)c(OC)c3)C2=O)ccc1O,/,28.9*,/,-25.6,36.8*
Cc1noc(C)c1CSCC(=O)Nc1cc(Cl)ccc1N1CCCCC1,/,-1.7,/,-13.3,-2.1
CCCCN1CC(=O)N2[C@H]3c4cc(C)ccc4OC[C@@H]3[C@H](C(=O)OCC)[C@]2(C)C1=O,/,-0.1,/,-4.4,-0.8
OCCC1CN(CC2CC2)CCN1Cc1ccc(F)c(F)c1 (centres undefined),/,0.6,/,-2.0,0.0
COc1cc(OC)c(-c2c3cc(O)c(=O)cc-3oc3cc(O)c(O)cc23)cc1OC,206.0*,389.2*,291.0*,-11.9,389.9*
Cc1nn(C)c(C)c1N1C(=O)c2cccc3c(N)ccc(c23)C1=O,92.8*,127.9*,130.6*,-12.4,108.5*
O=[N+]([O-])c1ccc(N/N=C/c2c[nH]c3ccccc23)cc1,9.2,23.6*,9.8,-20.6,25.2*
O=[N+]([O-])c1ccc(/C=C/C2=NN(c3ccccc3)C(c3ccco3)C2)cc1 (centres undefined),1.8,26.8*,6.4,-10.5,33.6*
COCCN(Cc1ccccc1)C(=O)c1cccc(S(=O)(=O)N(C)c2c(C)n(C)n(-c3ccccc3)c2=O)c1,/,-0.7,/,-7.8,-1.4
Cc1ccc(C(=O)NNC(=S)NC(=O)c2ccc(Cl)cc2)cc1,83.0*,81.4*,142.8*,-13.1,91.3*
CC(C)=CCC[C@](C)(O)C1CC[C@]2(C)C1[C@H](O)CC1[C@@]3(C)CC[C@H](O[C@@H]4O[C@H](CO)[C@@H](O)[C@H](O)[C@H]4O[C@@H]4O[C@H](CO)[C@@H](O)[C@H](O)[C@H]4O)C(C)(C)C3CC[C@]12C (some centres undefined),/,38.1*,/,-12.3,70.1*
CN1CCS/C1=C\C=C1/SC(=S)N(CC(=O)O)C1=O,9.9,/,30.8*,/,/
CCOc1ccc(OCC)c(S(=O)(=O)n2cnc(C)c2)c1,/,0.6,/,1.4,-1.1
CCN(CC)c1ccc(/C=C2/C(=O)c3ccc(C(=O)O)cc3C2=O)cc1,19.1*,70.2*,34.5*,-12.3,135.4*
O=S(=O)(c1cnc(Cl)c(Cl)c1)N1CCCc2ccccc21,0.2,-1.1,-1.7,-0.8,-1.7
O=C(O)c1cc2c(cc1Br)OCCCO2,0.3,0.1,19.2*,-5.1,-0.4
O=C1NCC(c2ccccc2)C1C(=O)N/N=C\c1ccc(-c2ccc(Cl)c(Cl)c2)o1 (centres undefined),-0.6,0.6,-0.6,-5.4,-0.4
CC(OC(=O)c1c2c(nc3ccccc13)/C(=C\c1ccc3c(c1)OCO3)CCC2)C(=O)Nc1ccc(S(N)(=O)=O)cc1 (centres undefined),21.7*,/,27.9*,/,/
SMILES,TRPML3 agonist,V1R ag counter,zfTRPN1 agonist,OXTR potentiate,OXTR ag
CC(=O)N1CCCc2cc(S(=O)(=O)Nc3ccccc3C)ccc21,/,4.4,/,-3.9,2.1
CCN(C[C@H]1N[C@@](Cc2ccccc2)(C(=O)OC)[C@H]2C(=O)N(C)C(=O)[C@@H]12)C(=O)COC,/,0.3,/,-0.6,-0.6
CC1=NN(c2ccccc2)C(=O)/C1=C\C=C\c1ccccc1,0.8,-1.0,-0.9,-3.1,-0.8
O=c1c(O)c(-c2cccs2)oc2ccccc12,16.1*,58.8*,25.8*,-9.1,34.8*
COc1ccc(/C=N/NC(=O)c2nnn(-c3nonc3N)c2-c2cccs2)cc1OC,/,11.3,/,-8.9,5.8
Cc1cc(C)cc(N(CCC#N)C(=O)CSc2nc3ccccc3c(=O)[nH]2)c1,/,7.2,/,-6.3,8.1
